Measurements as given in ChEMBL document CHEMBL4513216, “Probing the Open Global Health Chemical Diversity Library for Multistage-Active Starting Points for Next-Generation Antimalarials” (ACS Infect Dis, 2020).

experiment: Toxicity liver stage against HepG2, at 10uM; type: cell-based; design: test concentration 10 uM, cell line HepG2-A16-CD81EGFP; conditions: human, HepG2-A16-CD81EGFP cells; read-out: INHIBITION
Summary of the method: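 Uninfected HepG2-A16-CD81EGFP cells, 3 × 10^3 per well, 1536-well, plated on prespotted compound at 10 μM final, parasite-free screening media added to match infected plates; puromycin 10 μM positive, DMSO 0.5% negative; run in parallel with 48 h PbLuc assay at 37 °C, 5% CO2; viability by CellTiter-Glo luminescence, normalized to controls.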

In order of falling cytotoxicity at 10 µM:
1. CCN(CC)C(CNCc1ccc(OC)c(F)c1)c1ccco1 (stereo unspecified)  15.2%
2. O=C(N1CCOCC1)N1CCCC1c1nc(-c2ccccn2)no1 (stereo unspecified)  10.7%
3. CCNc1nc2cn(-c3cccc(OC)c3)c(=O)c-2c[nH]1  8.65%
4. O=C1CCCN1CCc1noc(-c2ccc(Cl)cc2)n1  7.9%
5. CC(NC(=O)NCc1ccccn1)c1ccc2c(c1)CCC(=O)N2 (stereo unspecified)  7.47%
6. CCn1cc(-n2cc3nc(N4CCC(C)CC4)[nH]cc-3c2=O)cn1  6.97%
7. CCCOc1ccc(OCCN2CCOCS2(=O)=O)cc1  5.56%
8. CC(=O)NCCNC(=O)c1cnc2c(c1)nc(-c1ccccc1Cl)n2C  4.99%
9. COc1ccc(Cl)cc1CN(C)CC(=O)Nc1ccnn1C(C)C1CC1 (stereo unspecified)  4.85%
10. Cc1noc(C)c1CN1C(=O)[C@@H]2CC[C@H]1CN(Cc1cccc(O)c1)C2  4.42%
11. COCc1nn(C(C)C)c2c1CCN(Cc1ccoc1)C2  3.33%
12. O=C1NCCCC[C@@H]1Nc1ccc(-c2nc(C3CC3)no2)cn1  2.87%
13. Cc1ccc2[nH]c(CN(C)c3cc(CN)nc(C)n3)nc2c1  1.69%
14. COCc1nn(C)c2c1CN(Cc1cnn(C)c1)CC2  1.64%
15. CCc1ccccc1OC1CN(C(=O)CN(C)Cc2cccnc2)C1  1.61%
16. Cc1cnn(CC(C)NCc2ccc(OCc3noc(C)n3)cc2)c1 (stereo unspecified)  1.16%
17. CCc1ccc(C(=O)NCCNc2ncccn2)cc1  0.364%
18. CCN1CC2(CNCCN(C(=O)Nc3ccccc3)C2)CC1=O (stereo unspecified)  0.346%
19. O=C(CCc1cc(O)no1)N1CCCC(COc2ccccc2F)C1 (stereo unspecified)  0.296%
20. Cn1ccnc1-c1ccc(NCc2cn3c(n2)SCC3)nn1  -0.641%
21. Cn1cccc1C(=O)N1CCCCC12CC(=O)N(c1cccnc1)C2 (stereo unspecified)  -1.91%
22. CN(C)CCNC(=O)c1ccc(OC2CCN(C(=O)CO)CC2)c(Cl)c1  -2.43%
23. Cc1cccc(CS(=O)(=O)CC(=O)N(C)Cc2ccccc2F)c1  -2.71%
24. Cc1ccc2c(n1)N(CCn1cccn1)CCN(C1CCOCC1)C2  -2.83%
25. Cc1cnn(CC2CCCN2C(=O)c2csc(-c3nnc[nH]3)n2)c1 (stereo unspecified)  -2.94%
26. Cc1ccsc1CCNC(=O)CCC(=O)NC1CCCC1  -2.98%
27. Cc1nc(C)n(CC2CCCN2CCOc2ccccc2F)n1 (stereo unspecified)  -3.21%
28. CCC(NC(=O)c1cnc(N(C)C)nc1C)c1ccc(S(C)(=O)=O)cc1 (stereo unspecified)  -3.5%
29. O=C(c1cn(-c2ccc(F)cc2)nn1)N1CCCC(n2cccn2)C1 (stereo unspecified)  -3.56%
30. C=C(C)COc1ccccc1NC(=O)N1CCOCC1CO (stereo unspecified)  -4.1%
31. O=C(c1cc(-c2ccco2)nc2c(Cl)cccc12)N1C[C@H]2CNC[C@H]2C1  -4.23%
32. Cn1cc(C#N)cc1C(=O)N1CCC2(CCCN(CC3CCC3)C2=O)C1 (stereo unspecified)  -4.3%
33. CC(CNC(=O)c1cc(Cn2cnc3ccccc32)[nH]n1)N1CCCC1 (stereo unspecified)  -4.62%
34. COc1ccccc1[C@@H]1CN(Cc2csc(C(C)=O)c2)C[C@H]1C(=O)O  -4.75%
35. CO[C@@H]1CCN(C2CCOCC2)C[C@@H]1Cc1ccccc1  -4.87%
36. NC(Cc1nc(-c2ccccc2)no1)c1ccccc1 (stereo unspecified)  -5.08%
37. O=C1OCCN1Cc1nc(C2(c3ccc(F)cc3)CCOC2)no1 (stereo unspecified)  -5.22%
38. Cc1csc(CNC(=O)NCc2ccc3c(c2)OCCO3)n1  -5.52%
39. CC[C@@]1(O)CCN(C(=O)c2ccc(-c3cccc(F)c3)cc2)C[C@H]1O  -5.68%
40. Cn1nnnc1SCCNC(=O)C1CCN(C(=O)C2CC2)CC1  -5.95%
41. O=C(CN1CCCCC1Cn1cncn1)NCCc1ccsc1 (stereo unspecified)  -6.19%
42. CC1(CNS(=O)(=O)c2cccc(C(=O)N3CCSCC3)c2)COC1  -6.69%
43. O=C(CN1CC(n2cccn2)C1)NCCC1=CCCCC1  -8.25%
44. COc1ccccc1C(C)N(C)Cc1nc2c(cnn2C)c(=O)[nH]1 (stereo unspecified)  -9.1%
45. CCc1nc(CN2CCN(C(=O)c3cncnc3CC)CC2)cs1  -11.4%
46. CCNC(=O)[C@@H]1C[C@H](NC(=O)c2ccccc2C#N)CN1CCCSC  -12.7%
47. O=C(Nc1ccccc1F)C1=NN(c2ccccc2)C(=O)CN1  -13.2%
48. COc1ncccc1C(=O)NCC1Cc2ccccc2O1 (stereo unspecified)  -13.4%
49. CCc1ccc(CN2C[C@@H](C(=O)O)[C@H](c3ccccc3OC)C2)o1  -13.9%
50. CCN(C)c1ncnc2c1CCN(C(=O)NCc1cccnc1)CC2  -126%
51. O=C(O)[C@H]1C[C@H](C(=O)NCc2ccncc2)CN(CCC(F)(F)F)C1  -142%
52. Cn1ccnc1CN1CCc2ncnc(N3CCCC3)c2CC1  -142%
53. c1csc(N2[C@H](Cn3cncn3)C[C@@H]3CNCC[C@@H]32)n1  -142%
54. c1csc(CN2CCC3(CCCN(c4nncs4)C3)C2)n1 (stereo unspecified)  -144%
55. CN1CCN(C(=O)c2ncn3c2CN(C)S(=O)(=O)c2ccccc2-3)CC1  -153%
56. COCCC1(CO)CCCN(Cc2ccc(C#N)cc2)C1 (stereo unspecified)  -156%
